NPR1 activator: GC-A (human) enzyme activation. 0.14% of 370,000 active. activation, % at 10 µM. HEK293 GC-A cells, cGMP TR-FRET, EC30 ANP; 0% at EC30 ANP, 100% saturating ANP. P16066; in the data active = activation above about 40%
TbMetRS inhib: Trypanosoma brucei MetRS inhibition; purified T. brucei MetRS, ATP depletion, Kinase-Glo luminescence; inhibition, % at 11.9 µM; 0.4% of 360,000 active;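 active = inhibition above a per-plate cutoff of the control wells' mean inhibition plus 3 SD, cut at about 5.5% in these data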
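technique = Kinase-Glo luminescence, ATP depletion format | system = purified MetRS (methionyl-tRNA synthetase) enzyme from Trypanosoma brucei | timing = 15 min preincubation, 2 h reaction, all 25 °C | evaluation = percent inhibition versus plate control medians | dosing = single dose, 11.9 µM final nominal, 0.9% final DMSO | also added = substrates ATP, L-methionine and bulk Escherichia coli tRNA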
A1 inh: inhibitors of the anti-apoptotic protein A1, read as caspase activation | MEF A1-2A-BIM cells, Caspase-Glo 3/7 luminescence, 3 h; percent of clofoctol response, vehicle zero | caspase activation, % (concentration not given with the values) | 0.066% of 330,000 active | AID 2462;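 active = over half of replicate activation scores above 10%, or exactly half above 10 with the replicate mean above 10; inconclusive = replicate mean below 10 yet half the replicates above 10; inactive = over half of replicates below 10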
NPR2 activator: GC-B (human) receptor activation; activation, % at 10 µM; HEK293-GC-B cells, CNP EC30, cGMP TR-FRET; 0% at EC30 CNP, 100% saturating CNP; 0.11% of 370,000 active;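 active = activation at 10 µM reaching about 35% in either raw or pattern-adjusted values, limit read from the data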
Target sequence (P20594 whole entry, looked up): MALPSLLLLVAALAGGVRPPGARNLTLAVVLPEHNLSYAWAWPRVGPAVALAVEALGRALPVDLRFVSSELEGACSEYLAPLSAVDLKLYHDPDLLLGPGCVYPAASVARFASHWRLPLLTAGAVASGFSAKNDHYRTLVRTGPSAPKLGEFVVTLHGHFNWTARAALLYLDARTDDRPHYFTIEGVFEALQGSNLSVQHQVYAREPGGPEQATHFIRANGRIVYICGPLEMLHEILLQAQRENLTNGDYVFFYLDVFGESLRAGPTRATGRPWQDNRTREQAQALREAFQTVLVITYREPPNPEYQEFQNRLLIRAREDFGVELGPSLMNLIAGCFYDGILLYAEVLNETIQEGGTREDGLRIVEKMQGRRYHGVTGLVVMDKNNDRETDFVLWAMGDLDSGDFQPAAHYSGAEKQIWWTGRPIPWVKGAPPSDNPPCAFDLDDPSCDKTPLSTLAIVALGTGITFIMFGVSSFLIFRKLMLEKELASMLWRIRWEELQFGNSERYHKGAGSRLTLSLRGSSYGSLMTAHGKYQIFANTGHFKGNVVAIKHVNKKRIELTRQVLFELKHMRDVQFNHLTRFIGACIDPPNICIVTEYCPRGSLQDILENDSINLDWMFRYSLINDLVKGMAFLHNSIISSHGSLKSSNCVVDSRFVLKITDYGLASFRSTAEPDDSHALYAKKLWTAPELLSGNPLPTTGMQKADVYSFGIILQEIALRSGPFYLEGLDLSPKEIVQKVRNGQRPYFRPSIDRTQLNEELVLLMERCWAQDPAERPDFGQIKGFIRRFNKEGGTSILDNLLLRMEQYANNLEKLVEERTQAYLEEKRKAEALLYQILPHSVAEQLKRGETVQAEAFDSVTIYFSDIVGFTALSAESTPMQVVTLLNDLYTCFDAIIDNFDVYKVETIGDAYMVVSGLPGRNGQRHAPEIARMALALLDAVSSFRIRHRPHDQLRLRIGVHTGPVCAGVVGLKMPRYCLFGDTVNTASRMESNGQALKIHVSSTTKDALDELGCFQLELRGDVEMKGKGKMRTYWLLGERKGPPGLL
MT1-MMP act inh: MT1-MMP (human) activation inhibition. HT1080 RFP-PRO-GFP cells, GFP/RFP ratio fluorescence, overnight; percent of plate control window, DMSO zero. GFP/RFP ratio change, % at 20 µM. 0.061% of 360,000 active. AID 651647;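 active = GFP/RFP ratio change of at least 30% with cell ATP level not reduced by more than half and red fluorescence within 50% of control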
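Test system: HT1080 RFP-PRO-GFP cells; Benchmarks: DMSO and RFP-L50D-GFP cell wells; Timing: cells overnight before dosing, compound overnight, 37 °C, 5% CO2; Compound: one 20 µM compound dose with 1% DMSO; Read-out: GFP/RFP fluorescence ratio.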
SKN-1 block: C. elegans SKN-1 inhibition | 0.49% of 360,000 active | inhibition, % at 21.8 µM | C. elegans VP596 Pgst-4::GFP/RFP ratio, acrylamide-induced, 24 h | AID 624304;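 active = interference check ratio from 0.5 to 1.5 plus GFP to RFP signal ratio inhibition reaching or exceeding a fixed threshold, cut at about 30% in these data, passing the limit was not always enough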
Numbers stand for hits; – = inactive; ? = inconclusive; · = no result given; ! = not confirmed by another sample. Sampled rows, rich in hits. Any-hit rate of the full collection: about 1.1%.

SMILES | NPR1 activator | TbMetRS inhib | A1 inh | NPR2 activator | MT1-MMP act inh | SKN-1 block
CCOC(=O)C1CCN(C(=O)c2ccc3c(c2)S(=O)(=O)c2ccccc2C3=O)CC1 | – | – | – | – | – | 36
O=C(Nc1ccc(NC(=O)c2ccccc2Cl)c(Cl)c1)c1ccccn1 | – | · | · | – | · | ·
Cc1cc(Nc2cccc(Cl)c2Cl)n2ncnc2n1 | – | – | – | 39 | – | –
O=C(NNC(=O)c1ccccc1-n1cccc1)c1ccc(Cl)cc1 | – | – | – | – | – | 37
Brc1ccc(-c2nc(-c3cccnc3)no2)o1 | – | – | – | – | – | 52
CCCCOc1ccc(C(=O)NC2CCCCN(CC)C2=O)cc1 (stereo not drawn) | – | · | · | – | · | ·
O=C(Nc1cccnc1Cl)c1cc2c(s1)-c1ccccc1OC2 | – | – | – | – | – | –
C#CCOCCOCCOCCNc1nc(N2CCN(C(=O)CCCCCCCCCCNC(=O)[C@H]([C@@H](C)CC)n3cc(CCCCCN)nn3)CC2)nc(N2CCN(C(=O)CCCCCCCCCCNC(=O)[C@@H]([C@H](C)CC)n3cc(CCCCCN)nn3)CC2)n1 | · | · | 6.6 | · | · | ·
CN1CC(=O)N2[C@H](c3ccc4c(c3)OCO4)c3[nH]c4ccccc4c3C[C@@H]2C1=O | 49.5 | – | – | 57.5 | – | –
COC(=O)[C@]12C[C@H](CC(=O)NCCc3ccccc3OC)C(=O)N(CCc3ccc(OC)c(OC)c3)C1=C[C@H](C1CCCC1)O[C@@H]2C | – | · | · | – | · | ·
Cc1cccc(Cn2cc(CN3CC(N(C)CCCOC(=O)c4cc(C)cc(C)c4)CS3(=O)=O)nn2)c1 (stereo not drawn) | – | · | · | – | · | ·
COc1cccc(C(=O)C(C#N)=C(SC)SC)c1 | – | – | – | – | – | –
Clc1ccc2c(c1)c1cc(Cl)ccc1n2CN1CCOCC1 | – | – | – | – | – | 33
CC(=O)Nc1cc(C(=O)OCC(=O)c2ccc(Cl)cc2Cl)ccc1C | 61 | – | – | – | – | –
Fc1ccc(Cn2nnc(-c3ccc(Cl)cc3)n2)cc1 | – | – | – | – | – | –
COc1cc(/C(C)=N/NC(=S)NC(C)C)cc(OC)c1OC | – | – | – | 39 | – | –
O=C(C=Cc1ccco1)c1ccc2ccccc2c1 | – | – | · | – | – | 63
CCOCC(=O)Nc1ccc(C)c(Cl)c1 | – | – | – | – | · | 36
O=C(CSc1nnc(-c2ccccc2)n1-c1ccccc1)Nc1cccc2ccccc12 | – | · | · | – | · | ·
COc1ccc(C(=O)Nc2nc(-c3cccs3)cs2)cc1 | – | – | – | – | – | 46
CC(=O)Nc1ccc(S(=O)(=O)N(C)CC(=O)NNC(=O)c2cccs2)cc1 | – | – | – | – | – | 42
CCn1c(SCc2c(F)cccc2F)nc2sc3c(c2c1=O)CCCC3 | – | · | · | – | · | ·
Nc1ccc2nc(-c3ccccc3)sc2c1 | – | – | – | – | – | 82
Nc1cccc2cc(S(=O)(=O)O)ccc12 | – | – | · | – | – | 51
CC(=O)NC1CCCCN(Cc2cccc(F)c2)C1=O (stereo not drawn) | – | · | · | – | · | ·
SMILES | NPR1 activator | TbMetRS inhib | A1 inh | NPR2 activator | MT1-MMP act inh | SKN-1 block
O=c1c2ccccc2nc2n1CCc1c-2[nH]c2ccccc12 | – | – | – | – | – | –
O=C(O)C1=C[C@H](C2CC2)C[C@H](OCc2ccc(CO)cc2)O1 | – | – | – | – | – | –
CCN(CC)c1ncnc2c1cnn2Cc1ccc(C)cc1 | – | – | – | 38 | – | –
O=Nc1c(O)ccc2cc(S(=O)(=O)O)ccc12 | · | – | · | · | – | –
O=C(/C(C=Nc1ccc(Br)cc1)=C(/O)c1ccco1)C(F)(F)F | – | – | – | – | – | 74
CC(CC(=O)c1ccc(F)cc1)N1CCN(c2ccccc2)CC1 (stereo not drawn) | 63.4 | – | · | – | – | –
Cc1cccc(C)c1Nc1nnc(SCC(=O)NC2CCS(=O)(=O)C2)s1 (stereo not drawn) | – | – | – | – | – | –
CSC(=NCCCN1CCOCC1)NS(=O)(=O)c1cccs1 | – | – | – | – | – | 43!
O=C(NC1CCCCCC1)C1CCN(S(=O)(=O)c2ccccc2)CC1 | – | – | – | – | – | –
CN(Cc1ccccc1)S(=O)(=O)c1cccc(C(=O)OCc2ccc(Oc3ccccc3)cc2)c1 | – | · | · | – | · | ·
O=C(Nc1ccc(Br)cc1)c1cccc(S(=O)(=O)Nc2cnc3ccccc3c2)c1 | – | 65 | – | – | – | –
Cc1cccc(OCC(=O)O/N=C(\N)c2ccncc2)c1 | – | – | – | – | – | –
O=C(CN1C2=NCCN2c2ccccc21)c1ccc(Br)cc1 | – | 5.9 | – | – | – | –
COc1ccc(OCc2nc3ccccc3[nH]2)cc1 | – | – | – | – | – | –
O=C(Nc1cc(C(F)(F)F)ccc1N1CCCCC1)C1=COCCO1 | – | – | · | – | – | 39
CCCCOc1ccc(/C=c2\sc3ncnn3c2=O)cc1 | 67 | – | – | – | – | –
Cc1ccc(NC(=O)COc2ccccc2)cc1Cl | · | – | – | · | – | –
Clc1ccc(-c2nc3cnccn3c2Nc2ccc3c(c2)OCO3)cc1 | 41 | – | – | 39 | – | –
Clc1cccc(CNCCCSc2ncccn2)c1 | – | – | – | – | – | –
Nc1ccc(C=C2C=Cc3ccccc32)cc1 | – | – | · | – | – | 52.4
O=C(OC12CCCN(C1)/C(=C/c1ccccc1)C2)C1CCCC1 (stereo not drawn) | – | · | · | – | · | ·
COc1cc(NC(=O)c2ccc(Br)cc2)c(OC)cc1NC(=O)c1ccccc1 | – | – | – | – | – | –
COc1cccc(OCc2nc3ccccc3[nH]2)c1 | – | – | – | – | – | –
CCOC(=O)COc1ccc(C(C)c2ccc(NC(=O)OC(C)(C)C)cc2)cc1 (stereo not drawn) | – | · | · | – | · | ·
C[C@@H]1/C=C/CC(=O)N[C@H](c2ccc3ccccc3c2)[C@H](C)/C=C/CC(=O)N[C@@H]1c1ccc2ccccc2c1 | – | · | · | – | · | ·
